ChEMBL document CHEMBL4145595, “Discovery of MK-8282 as a Potent G-Protein-Coupled Receptor 119 Agonist for the Treatment of Type 2 Diabetes” (ACS Med Chem Lett, 2018)
Activity calls are given as the source filed them. No cut-off for these calls is given here.

Columns and labels:
[1] = molecular target: T1, Glucose-dependent insulinotropic receptor (Homo sapiens) (UniProt Q8TDV5); assay: (§1) Agonist activity at human GPR119 expressed in HEK293 cells assessed as increase in cAMP level after 30 mins by LANCE assay; type: functional, cell-based
T1 sequence (whole entry): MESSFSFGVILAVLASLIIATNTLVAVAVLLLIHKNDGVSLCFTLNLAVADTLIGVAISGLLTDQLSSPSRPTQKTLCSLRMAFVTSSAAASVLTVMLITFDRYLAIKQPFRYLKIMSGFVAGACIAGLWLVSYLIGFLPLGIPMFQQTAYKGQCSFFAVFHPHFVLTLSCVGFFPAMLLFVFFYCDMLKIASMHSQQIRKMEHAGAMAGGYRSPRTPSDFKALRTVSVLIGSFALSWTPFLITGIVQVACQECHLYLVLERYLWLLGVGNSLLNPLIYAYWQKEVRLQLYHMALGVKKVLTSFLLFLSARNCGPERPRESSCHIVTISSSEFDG

[2] = molecular target: T2, Glucose-dependent insulinotropic receptor (Homo sapiens, UniProt Q8TDV5); assay: as §1; type: functional, cell-based
T2 sequence (Q8TDV5 whole entry): T1 sequence (whole entry)

[3] = molecular target: T3, Glucose-dependent insulinotropic receptor (Mus musculus) (UniProt Q7TQP3); assay: (§2) Agonist activity at mouse GPR119 assessed as increase in cAMP level; type: functional
T3 sequence (whole entry): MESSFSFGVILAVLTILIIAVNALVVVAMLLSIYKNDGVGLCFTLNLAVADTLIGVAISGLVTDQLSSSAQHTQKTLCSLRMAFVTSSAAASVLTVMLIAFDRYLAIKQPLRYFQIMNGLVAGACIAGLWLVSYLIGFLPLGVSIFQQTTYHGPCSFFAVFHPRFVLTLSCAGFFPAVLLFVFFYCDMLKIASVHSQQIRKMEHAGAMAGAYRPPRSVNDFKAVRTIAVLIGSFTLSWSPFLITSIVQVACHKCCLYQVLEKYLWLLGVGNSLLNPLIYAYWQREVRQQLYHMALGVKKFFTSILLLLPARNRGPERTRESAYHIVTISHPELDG

[4] = molecular target: T4, Glucose-dependent insulinotropic receptor (Mus musculus, UniProt Q7TQP3); assay: as §2; type: functional
T4 sequence (Q7TQP3 whole entry): T3 sequence (whole entry)

Mus musculus [5] = assay: Glucose lowering effect in C57Bl/6NCrl mouse assessed as reduction in glucose level at 3 mg/kg, po administered via gavage pretreated for 30 mins followed by glucose-challenge measured after 20 mins by OGTT relative to control; type: functional; set-up: scale not given: the % may be the effect or the level left
Method in brief: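 Overnight-fasted mice got compound or vehicle orally at 3 to 10 mg/kg. Glucose (3 g/kg po) was given 30 min post-dose. Blood glucose was read by hand-held glucometer before dosing, before glucose and 20 min after glucose. Glucose lowering (%) = [(1 − 20 min glucose of treated / 20 min glucose of vehicle) × 100].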

[6] = Plasma clearance in monkey at 1 mg/kg, iv or 3 mg/kg, po; type: ADME, organism-based, Macaca mulatta; conditions: rhesus monkey
Method in brief: (§3)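 Monkey PK used 1 mpk IV and 3 mpk PO. Readouts were plasma clearance (mL/min/kg), Vdss (L/kg), t½ (h), oral AUC (µM·h) and bioavailability F (%).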

[7] = Volume of distribution at steady state in monkey at 1 mg/kg, iv or 3 mg/kg, po; type: ADME, organism-based, Macaca mulatta; conditions: rhesus monkey, in vivo, read-out: Vdss; method in brief: as §3
[8] = Half life in monkey at 1 mg/kg, iv or 3 mg/kg, po; type: ADME, organism-based, Macaca mulatta; conditions: rhesus monkey, in vivo; method in brief: as §3
[9] = AUC in monkey at 3 mg/kg, po; type: ADME, organism-based, Macaca mulatta; conditions: rhesus monkey, in vivo; method in brief: as §3
[10] = Oral bioavailability in monkey at 3 mg/kg; type: ADME, organism-based, Macaca mulatta; conditions: rhesus monkey, in vivo; method in brief: as §3
Mus musculus [11] = assay: Antidiabetic activity in C57Bl/6NCrl mouse assessed as reduction in glucose excursion administered via oral gavage pretreated for 30 mins followed by glucose-challenge measured 60 mins post dose by OGTT; type: functional, organism-based
Method in brief: (§4)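 Lean C57Bl/6 mice got oral vehicle or drug 30 min before the glucose challenge. Blood glucose was monitored for 60 min after oral administration and expressed as area under the curve (glucose excursion). Doses ranged from 0.03 to 30 mpk.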

Mus musculus [12] = assay: Antidiabetic activity in C57Bl/6NCrl mouse assessed as reduction in glucose excursion at 0.03 mg/kg, po administered via gavage pretreated for 30 mins followed by glucose-challenge measured 60 mins post dose by OGTT relative to control; type: functional; set-up: scale not given: the % may be the effect or the level left; method in brief: as §4
Mus musculus [13] = assay: Antidiabetic activity in C57Bl/6NCrl mouse assessed as reduction in glucose excursion at 0.1 mg/kg, po administered via gavage pretreated for 30 mins followed by glucose-challenge measured 60 mins post dose by OGTT relative to control; type: functional; set-up: scale not given: the % may be the effect or the level left; method in brief: as §4
Mus musculus [14] = assay: Antidiabetic activity in C57Bl/6NCrl mouse assessed as reduction in glucose excursion at 0.3 mg/kg, po administered via gavage pretreated for 30 mins followed by glucose-challenge measured 60 mins post dose by OGTT relative to control; type: functional; set-up: scale not given: the % may be the effect or the level left; method in brief: as §4
Mus musculus [15] = assay: Antidiabetic activity in C57Bl/6NCrl mouse assessed as reduction in glucose excursion at 1 mg/kg, po administered via gavage pretreated for 30 mins followed by glucose-challenge measured 60 mins post dose by OGTT relative to control; type: functional; set-up: scale not given: the % may be the effect or the level left; method in brief: as §4
Mus musculus [16] = assay: Antidiabetic activity in C57Bl/6NCrl mouse assessed as reduction in glucose excursion at 1 to 30 mg/kg, po administered via gavage pretreated for 30 mins followed by glucose-challenge measured 60 mins post dose by OGTT relative to control; type: functional; set-up: scale not given: the % may be the effect or the level left; method in brief: as §4
Mus musculus [17] = assay: Antidiabetic activity in C57Bl/6NCrl mouse assessed as maximum plasma concentration required for reduction in glucose excursion at 0.3 mg/kg, po administered via gavage pretreated for 30 mins followed by glucose-challenge measured 60 mins post dose by OGTT; type: functional, organism-based; set-up: dose 0.3 mg/kg
Method in brief: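 Lean C57Bl/6 mice were dosed orally 30 min before the glucose challenge (oGTT, glucose followed for 60 min). Plasma Cmax was taken at t = 1 h after the 0.3 mPk dose.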

Mus musculus [18] = assay: Antidiabetic activity in diet-induced obese mouse assessed as reduction in glucose excursion at 1 to 3 mg/kg, po by OGTT; type: functional, organism-based
Mus musculus [19] = assay: Antidiabetic activity in lepr db/db mouse assessed as reduction in glucose excursion at 10 mg/kg, po by OGTT; type: functional, organism-based
Mus musculus [20] = assay: Glucose lowering effect in po dosed GPR119 deficient mouse assessed as reduction in glucose level by OGTT; type: functional, organism-based
Mus musculus [21] = assay: Antidiabetic activity in C57Bl/6NCrl mouse assessed as increase in plasma GLP1 (7 to 36) amide levels at 1 mg/kg, po administered via gavage pretreated followed by glucose-challenge measured after 10 mins; type: functional, organism-based
Mus musculus [22] = assay: Antidiabetic activity in C57Bl/6NCrl mouse assessed as increase in plasma GLP1 (7 to 36) amide levels at 1 mg/kg, po administered via gavage pretreated followed by glucose-challenge measured after 10 mins in presence of sitagliptin; type: functional, organism-based
Rattus norvegicus [23] = assay: Antidiabetic activity in Sprague-Dawley rat assessed as reduction in glucose excursion at 3 mg/kg, po pretreated followed by glucose challenge measured after 10 to 30 mins by OGTT; type: functional, organism-based
Method in brief: (§5)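 Sprague-Dawley rats underwent an oral glucose tolerance test with glucose excursion measured. Sitagliptin was dosed at 1 mpk and agonist at 3 mpk, alone or co-administered.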

Rattus norvegicus [24] = assay: Antidiabetic activity in Sprague-Dawley rat assessed as reduction in glucose excursion at 3 mg/kg, po pretreated followed by glucose challenge measured after 10 to 30 mins in presence of sitagliptin by OGTT; type: functional, organism-based; method in brief: as §5
[25] = Protein binding in rat assessed as unbound fraction at 10 uM; type: ADME, cell-free; conditions: plasma
Rattus norvegicus [26] = assay: AUC in rat at 30 mg/kg, po; conditions: in vivo
[27] = AUC in dog at 10 mg/kg, po; conditions: in vivo
Rattus norvegicus [28] = assay: Oral bioavailability in rat at 30 mg/kg; conditions: in vivo
[29] = Half life in rat at 1 mg/kg, iv or 30 mg/kg, po; conditions: in vivo
[30] = Half life in dog at 1 mg/kg, iv or 10 mg/kg, po; conditions: in vivo
[31] = Plasma clearance in dog at 1 mg/kg, iv or 10 mg/kg, po
[32] = Volume of distribution at steady state in rat at 1 mg/kg, iv or 30 mg/kg, po; conditions: in vivo, read-out: Vdss
[33] = Volume of distribution at steady state in dog at 1 mg/kg, iv or 10 mg/kg, po; conditions: in vivo, read-out: Vdss

CC1(OC(=O)N2C[C@H]3COC[C@@H](C2)[C@@H]3Oc2ncnc(Nc3ccc(C#N)cc3Cl)c2F)CC1
%max [1]: 92% | EC50 [2]: 10 nM | %max [3]: 99% | EC50 [4]: 58 nM | Activity (Mus musculus [5]): 29% | clearance [6]: 3.1 mL/min/kg | Vd [7]: 2.6 L/kg | half-life [8]: 12 h | AUC [9]: 13 µM·h | bioavailability [10]: 38% | Activity (Mus musculus [11]): Dose-dependent effect | Activity (Mus musculus [12]): 21% | Activity (Mus musculus [13]): 23% | Activity (Mus musculus [14]): 46% | Activity (Mus musculus [15]): 49% | Activity (Mus musculus [16]): 50% | Cmax (Mus musculus [17]): 60 nM | Activity (Mus musculus [18]): Active | Activity (Mus musculus [19]): Active | Activity (Mus musculus [20]): inactive | Activity (Mus musculus [21]): Active | Activity (Mus musculus [22]): Active | Activity (Rattus norvegicus [23]): Active | Activity (Rattus norvegicus [24]): Active | Fu [25]: 1% | AUC (Rattus norvegicus [26]): 63 µM·h | AUC [27]: 131 µM·h | F (Rattus norvegicus [28]): 35% | half-life [29]: 8.8 h | half-life [30]: 70 h | clearance [31]: 0.77 mL/min/kg | Vd [32]: 5.8 L/kg | Vd [33]: 4.4 L/kg
